The results in this text go back to ChEMBL document CHEMBL5247577, “Improved Selective Class I HDAC and Novel Selective HDAC3 Inhibitors: Beyond Hydroxamic Acids and Benzamides” (ACS Med Chem Lett, 2019).

Each structure is given as a SMILES string. Where only a bound is given, the exact number is not on record here.

One data set addresses T1, Cytochrome P450 1A2 (Homo sapiens, UniProt P05177).
T1 sequence (P05177 whole entry): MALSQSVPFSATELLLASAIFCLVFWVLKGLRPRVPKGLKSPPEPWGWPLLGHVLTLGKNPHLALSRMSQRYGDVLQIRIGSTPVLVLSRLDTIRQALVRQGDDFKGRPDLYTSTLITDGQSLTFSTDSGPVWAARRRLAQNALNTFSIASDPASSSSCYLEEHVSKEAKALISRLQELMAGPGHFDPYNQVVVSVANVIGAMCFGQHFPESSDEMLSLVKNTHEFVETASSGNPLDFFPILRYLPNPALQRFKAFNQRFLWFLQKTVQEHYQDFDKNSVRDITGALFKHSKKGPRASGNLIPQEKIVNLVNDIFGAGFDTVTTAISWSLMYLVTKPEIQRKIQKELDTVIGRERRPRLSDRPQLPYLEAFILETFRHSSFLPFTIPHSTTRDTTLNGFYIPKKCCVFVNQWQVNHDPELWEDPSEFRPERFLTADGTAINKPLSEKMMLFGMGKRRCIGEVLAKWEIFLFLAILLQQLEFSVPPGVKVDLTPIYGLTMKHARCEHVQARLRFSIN
The data set can be described thus: Inhibition of CYP1A2 (unknown origin). The data set is classed as ADME.

The target in a further data set is Histone deacetylase. The data set can be described thus: Inhibition of HDAC in human HeLa cells using FLUOR DE LYS-SIRT1 as fluorogenic substrate incubated for 4 hrs by spectrophotometer based analysis. The data set is classed as cell-based.
The target of data set [1] is Voltage-gated inwardly rectifying potassium channel KCNH2 (Homo sapiens, UniProt Q12809). The data set can be described thus: Inhibition of hERG by patch clamp assay. The data set is classed as toxicity. Background: The hERG channel carries a current that helps repolarise heart muscle cells.
The target in data set [2] is T2, Protein deacetylase HDAC6 (Homo sapiens, UniProt Q9UBN7).
T2 sequence (Q9UBN7 whole entry): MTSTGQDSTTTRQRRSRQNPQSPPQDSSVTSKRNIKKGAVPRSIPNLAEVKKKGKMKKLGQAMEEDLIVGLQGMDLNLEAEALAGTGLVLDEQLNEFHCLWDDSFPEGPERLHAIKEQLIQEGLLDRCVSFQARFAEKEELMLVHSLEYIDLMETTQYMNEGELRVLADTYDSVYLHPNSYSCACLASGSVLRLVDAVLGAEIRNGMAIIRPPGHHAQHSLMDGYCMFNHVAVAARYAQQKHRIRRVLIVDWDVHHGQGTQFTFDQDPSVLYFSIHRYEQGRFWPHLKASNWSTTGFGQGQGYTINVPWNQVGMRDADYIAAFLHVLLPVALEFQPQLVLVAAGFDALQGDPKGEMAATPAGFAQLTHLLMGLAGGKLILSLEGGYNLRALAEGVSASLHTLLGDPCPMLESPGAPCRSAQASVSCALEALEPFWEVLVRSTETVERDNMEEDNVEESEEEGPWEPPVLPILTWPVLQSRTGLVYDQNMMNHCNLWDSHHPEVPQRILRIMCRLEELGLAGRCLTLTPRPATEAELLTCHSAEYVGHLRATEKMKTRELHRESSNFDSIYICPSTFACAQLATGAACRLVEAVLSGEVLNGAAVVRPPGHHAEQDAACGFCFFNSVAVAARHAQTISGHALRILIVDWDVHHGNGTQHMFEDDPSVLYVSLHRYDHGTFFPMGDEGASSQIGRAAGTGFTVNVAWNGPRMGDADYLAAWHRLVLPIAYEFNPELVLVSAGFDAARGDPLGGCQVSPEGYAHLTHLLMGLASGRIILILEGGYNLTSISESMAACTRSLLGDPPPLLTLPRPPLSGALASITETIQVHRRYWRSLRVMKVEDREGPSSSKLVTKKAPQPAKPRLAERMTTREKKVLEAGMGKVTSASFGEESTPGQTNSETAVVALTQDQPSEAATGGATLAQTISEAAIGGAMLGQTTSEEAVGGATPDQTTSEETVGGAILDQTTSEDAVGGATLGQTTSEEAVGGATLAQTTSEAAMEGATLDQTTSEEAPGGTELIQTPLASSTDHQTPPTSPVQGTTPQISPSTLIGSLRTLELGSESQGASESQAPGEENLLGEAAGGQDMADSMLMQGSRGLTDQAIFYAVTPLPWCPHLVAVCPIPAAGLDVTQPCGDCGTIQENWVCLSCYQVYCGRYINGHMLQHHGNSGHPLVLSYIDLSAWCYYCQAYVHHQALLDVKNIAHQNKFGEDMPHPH
Description: Inhibition of human HDAC6.

Data set [3] is described as follows: Clearance in Gottigen pig plasma by LC/MS/MS analysis. The data set is classed as ADME, Sus scrofa. In short, it runs like this:
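Compound dosed as the tartrate salt. Oral doses were 20 mg/kg in mouse, 10 mg/kg in rat and 5 mg/kg in minipig.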

Chain of Voltage-gated inwardly rectifying potassium channel KCNH2 (Q12809 whole entry): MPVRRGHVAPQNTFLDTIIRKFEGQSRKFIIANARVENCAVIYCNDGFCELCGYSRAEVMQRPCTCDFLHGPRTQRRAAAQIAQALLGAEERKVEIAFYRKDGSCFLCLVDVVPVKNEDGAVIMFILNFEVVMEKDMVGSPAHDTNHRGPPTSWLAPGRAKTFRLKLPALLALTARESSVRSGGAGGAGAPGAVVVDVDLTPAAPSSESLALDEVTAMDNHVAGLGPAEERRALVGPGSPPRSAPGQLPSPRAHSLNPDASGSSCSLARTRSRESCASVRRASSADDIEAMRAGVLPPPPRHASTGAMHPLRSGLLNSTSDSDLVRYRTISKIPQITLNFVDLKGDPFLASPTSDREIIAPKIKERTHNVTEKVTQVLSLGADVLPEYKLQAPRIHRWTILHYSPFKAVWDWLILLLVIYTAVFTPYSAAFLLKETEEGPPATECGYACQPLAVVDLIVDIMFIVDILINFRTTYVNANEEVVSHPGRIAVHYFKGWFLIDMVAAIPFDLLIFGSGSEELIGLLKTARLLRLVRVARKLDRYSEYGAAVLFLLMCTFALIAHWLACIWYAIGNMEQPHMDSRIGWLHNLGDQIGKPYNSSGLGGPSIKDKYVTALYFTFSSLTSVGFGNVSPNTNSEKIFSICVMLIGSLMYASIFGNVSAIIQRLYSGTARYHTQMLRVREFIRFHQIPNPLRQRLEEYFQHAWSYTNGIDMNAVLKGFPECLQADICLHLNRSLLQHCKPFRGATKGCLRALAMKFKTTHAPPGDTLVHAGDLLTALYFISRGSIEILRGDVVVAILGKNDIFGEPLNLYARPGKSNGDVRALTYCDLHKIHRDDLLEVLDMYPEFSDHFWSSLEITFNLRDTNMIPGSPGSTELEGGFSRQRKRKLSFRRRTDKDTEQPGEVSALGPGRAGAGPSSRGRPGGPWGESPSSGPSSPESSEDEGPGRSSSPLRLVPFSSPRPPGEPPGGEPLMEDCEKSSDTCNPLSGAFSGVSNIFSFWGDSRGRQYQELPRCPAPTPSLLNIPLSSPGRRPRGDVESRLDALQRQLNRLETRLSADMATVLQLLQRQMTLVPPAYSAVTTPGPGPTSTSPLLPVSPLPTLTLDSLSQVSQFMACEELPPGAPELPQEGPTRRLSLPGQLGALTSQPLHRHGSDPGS

Usually IC50 stands for the midpoint of a concentration-inhibition curve. Higher therefore signals weaker potency in that assay. The term EC50 denotes the concentration giving half of the maximal effect. A higher EC50 goes with lower potency in that assay. For orientation: clearance means the rate of elimination divided by the concentration. Read a low clearance as a low capacity for elimination. Regarding `CCC(=O)CCCCC[C@H](NC(=O)C1CN(C)C1)c1ncc(-c2cc3ccccc3nc2OC)o1`, the IC50 is greater than 20 µM at Cytochrome P450 1A2, 10 µM in data set [1] and 0.177 µM in data set [2]. Moreover, the EC50 at Histone deacetylase is 0.05 µM. In data set [3], this compound showed a clearance of 20 mL/min/kg.
